Results collected from several papers.
Compare with care: the assays were run in different laboratories.
Target: Tyrosine-protein kinase CSK (CSK, Homo sapiens, UniProt P41240)

SMILES | assay | conditions | endpoint | result
O=c1[nH]c2ccccc2n1C1CCN(Cc2ccc(-c3[nH]c4cc5ncnc5cc4nc3-c3ccccc3)cc2)CC1 | enzyme activity | 0.5 µM | remaining activity | 101%
Cc1nn(C)cc1-c1nc2c(N3CCN(Cc4ccc(Cl)cc4)CC3)c(Cl)cnc2[nH]1 | binding, competition with immobilised ligand | 1 µM | remaining binding | 100%
Nc1ncc(-c2nc(N3CCOCC3)nc(N3CCOCC3)n2)c(C(F)F)n1 | binding, competition with immobilised ligand | 10 µM | remaining binding | 73%
N#CC1(c2ccccn2)CCN(Cc2cc(C(=O)O)c(=O)n3ccccc23)CC1 | cell-free assay, competition with immobilised ligand | 1 µM | remaining binding | 100%
Cn1cc(-c2cc(F)cc(N3CCn4c(cc5c4CCCC5)C3=O)c2CO)cc(Nc2ccc(N3CCN(C4COC4)CC3)cn2)c1=O | enzyme activity, inhibitor | 0.1 µM | inhibition | 12%
O=C(NCc1ncc(C(F)(F)F)cc1Cl)c1ccc2c(c1)C1(CCS(=O)(=O)CC1)[C@@H](C1CC1)N2S(=O)(=O)c1ccc(F)cc1 | cell-free assay, competition with immobilised ligand | 1 µM | remaining binding | 96%
COc1ncccc1-c1cnn2ccc(N3CCN(C(=O)OC(C)C)CC3)nc12 | binding, competition with immobilised ligand | 1 µM | remaining binding | 100%
CC(C)(C)c1cc(C=C(C#N)C#N)cc(Br)c1O | enzyme activity, inhibitor | 0.5 µM | remaining activity | 106%
Cn1cc(-c2cccc(N3CCc4c(sc5c4CC(C)(C)C5)C3=O)c2CO)cc(Nc2ccncn2)c1=O | enzyme activity, inhibitor | 1 µM | inhibition | 4%
